Results published in ChEMBL document CHEMBL4330096, “Discovery of potent and selective 5-azaindazole inhibitors of leucine-rich repeat kinase 2 (LRRK2) - Part 1” (Bioorg Med Chem Lett, 2019).

Tests used:
[1] = target: T1, Serine/threonine-protein kinase Sgk1 (Homo sapiens) (UniProt O00141); assay: Inhibition of SGK1 (unknown origin) at 1 uM relative to control
T1 sequence (whole entry): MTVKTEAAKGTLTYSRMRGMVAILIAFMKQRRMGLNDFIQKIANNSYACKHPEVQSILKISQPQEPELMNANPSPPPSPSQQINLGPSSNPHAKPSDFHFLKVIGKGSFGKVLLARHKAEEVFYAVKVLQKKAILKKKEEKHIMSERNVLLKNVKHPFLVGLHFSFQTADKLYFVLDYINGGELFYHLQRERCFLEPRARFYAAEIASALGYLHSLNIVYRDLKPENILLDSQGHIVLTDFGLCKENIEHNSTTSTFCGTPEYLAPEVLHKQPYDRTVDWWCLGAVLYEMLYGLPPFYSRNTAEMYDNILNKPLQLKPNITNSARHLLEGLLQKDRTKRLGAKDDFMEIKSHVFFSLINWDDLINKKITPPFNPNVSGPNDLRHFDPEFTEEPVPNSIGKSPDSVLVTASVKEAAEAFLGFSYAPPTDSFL
Outline: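 Single-concentration screen across a panel of 59 protein kinases, with each compound tested at one fixed concentration. The read-out is residual kinase activity relative to control. Panel results are also condensed into a rescaled geometric mean (RGM) selectivity score.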

[2] = target: T2, Protein kinase C zeta type (Homo sapiens) (UniProt Q05513); assay: Inhibition of PKCz (unknown origin) at 1 uM relative to control
T2 sequence (whole entry): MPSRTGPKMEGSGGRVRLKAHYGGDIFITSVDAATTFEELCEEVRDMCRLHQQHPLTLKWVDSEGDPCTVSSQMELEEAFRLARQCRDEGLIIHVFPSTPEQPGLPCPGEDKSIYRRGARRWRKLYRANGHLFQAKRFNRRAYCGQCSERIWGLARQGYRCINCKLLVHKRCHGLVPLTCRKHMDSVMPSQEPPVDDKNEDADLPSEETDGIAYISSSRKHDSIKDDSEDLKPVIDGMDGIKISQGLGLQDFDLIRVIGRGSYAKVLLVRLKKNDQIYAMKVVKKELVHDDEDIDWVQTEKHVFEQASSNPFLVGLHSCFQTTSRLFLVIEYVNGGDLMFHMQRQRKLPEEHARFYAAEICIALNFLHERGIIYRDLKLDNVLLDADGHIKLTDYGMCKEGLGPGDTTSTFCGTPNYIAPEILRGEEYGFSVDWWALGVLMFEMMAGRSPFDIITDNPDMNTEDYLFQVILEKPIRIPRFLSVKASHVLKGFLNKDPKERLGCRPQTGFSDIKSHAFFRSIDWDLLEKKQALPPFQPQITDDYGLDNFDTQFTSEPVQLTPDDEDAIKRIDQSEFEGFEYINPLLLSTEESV
Outline: (§1)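 Single-concentration screen of each compound against a 59-protein-kinase panel, run at 10 µM or 1 µM. Activity relative to control is shown as a heat map across the panel.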

[3] = target: Tyrosine-protein kinase BTK (Homo sapiens) (UniProt Q06187); assay: Inhibition of BTK (unknown origin) at 1 uM relative to control
Tyrosine-protein kinase BTK (Homo sapiens), sequence (Q06187 whole entry): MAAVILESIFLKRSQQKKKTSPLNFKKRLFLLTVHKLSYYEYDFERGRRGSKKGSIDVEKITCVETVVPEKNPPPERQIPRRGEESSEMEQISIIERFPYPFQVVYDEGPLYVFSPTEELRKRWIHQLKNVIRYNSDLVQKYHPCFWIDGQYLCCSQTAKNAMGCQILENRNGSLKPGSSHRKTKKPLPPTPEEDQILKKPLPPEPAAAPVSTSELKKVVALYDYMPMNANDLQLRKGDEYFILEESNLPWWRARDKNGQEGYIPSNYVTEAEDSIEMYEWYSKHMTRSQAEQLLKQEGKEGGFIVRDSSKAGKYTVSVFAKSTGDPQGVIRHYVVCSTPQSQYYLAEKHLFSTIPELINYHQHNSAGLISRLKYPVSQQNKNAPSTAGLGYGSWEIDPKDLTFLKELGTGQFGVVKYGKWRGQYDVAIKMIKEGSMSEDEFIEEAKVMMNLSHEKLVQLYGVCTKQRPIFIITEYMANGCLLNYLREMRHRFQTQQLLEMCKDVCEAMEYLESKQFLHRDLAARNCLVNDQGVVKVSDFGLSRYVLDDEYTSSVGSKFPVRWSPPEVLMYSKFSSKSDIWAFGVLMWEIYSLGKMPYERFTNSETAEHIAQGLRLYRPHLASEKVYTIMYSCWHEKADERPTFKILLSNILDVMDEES
Outline: (§2)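 Single-point screen of each compound against a panel of 59 protein kinases, at 1 or 10 μM. The panel data are also summarised as a rescaled geometric mean selectivity score.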

[4] = target: Casein kinase 2 (Homo sapiens) (UniProt P67870+P68400+P19784+Q8NEV1); assay: Inhibition of CK2 (unknown origin) at 1 uM relative to control; format: protein assay; outline: as §2
[5] = target: T3, Inhibitor of nuclear factor kappa-B kinase subunit beta (Homo sapiens) (UniProt O14920); assay: Inhibition of IKKb (unknown origin) at 1 uM relative to control; outline: as §2
T3 sequence (whole entry): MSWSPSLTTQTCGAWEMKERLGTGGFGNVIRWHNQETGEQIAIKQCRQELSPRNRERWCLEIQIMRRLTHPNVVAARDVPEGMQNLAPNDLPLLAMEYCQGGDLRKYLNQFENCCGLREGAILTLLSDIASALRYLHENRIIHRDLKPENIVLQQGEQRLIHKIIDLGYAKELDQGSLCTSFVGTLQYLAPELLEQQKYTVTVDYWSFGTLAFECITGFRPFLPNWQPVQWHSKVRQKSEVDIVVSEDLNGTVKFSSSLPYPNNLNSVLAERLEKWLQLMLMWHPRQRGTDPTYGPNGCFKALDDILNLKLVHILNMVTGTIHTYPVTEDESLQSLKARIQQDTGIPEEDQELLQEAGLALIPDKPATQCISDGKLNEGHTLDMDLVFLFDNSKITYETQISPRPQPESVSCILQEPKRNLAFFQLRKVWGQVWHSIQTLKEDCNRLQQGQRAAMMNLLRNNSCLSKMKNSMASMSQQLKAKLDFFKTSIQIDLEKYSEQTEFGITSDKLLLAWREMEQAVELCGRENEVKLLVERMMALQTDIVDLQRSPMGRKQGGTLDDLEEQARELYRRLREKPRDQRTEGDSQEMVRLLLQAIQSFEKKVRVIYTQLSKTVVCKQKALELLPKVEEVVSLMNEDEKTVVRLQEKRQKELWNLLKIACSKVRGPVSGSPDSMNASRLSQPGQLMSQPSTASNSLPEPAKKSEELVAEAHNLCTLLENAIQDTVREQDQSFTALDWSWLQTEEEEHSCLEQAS

[6] = target: MAP kinase-interacting serine/threonine-protein kinase 2 (Homo sapiens) (UniProt Q9HBH9); assay: Inhibition of MNK2 (unknown origin) at 1 uM relative to control; outline: as §1
MAP kinase-interacting serine/threonine-protein kinase 2 (Homo sapiens), sequence (Q9HBH9 whole entry, looked up): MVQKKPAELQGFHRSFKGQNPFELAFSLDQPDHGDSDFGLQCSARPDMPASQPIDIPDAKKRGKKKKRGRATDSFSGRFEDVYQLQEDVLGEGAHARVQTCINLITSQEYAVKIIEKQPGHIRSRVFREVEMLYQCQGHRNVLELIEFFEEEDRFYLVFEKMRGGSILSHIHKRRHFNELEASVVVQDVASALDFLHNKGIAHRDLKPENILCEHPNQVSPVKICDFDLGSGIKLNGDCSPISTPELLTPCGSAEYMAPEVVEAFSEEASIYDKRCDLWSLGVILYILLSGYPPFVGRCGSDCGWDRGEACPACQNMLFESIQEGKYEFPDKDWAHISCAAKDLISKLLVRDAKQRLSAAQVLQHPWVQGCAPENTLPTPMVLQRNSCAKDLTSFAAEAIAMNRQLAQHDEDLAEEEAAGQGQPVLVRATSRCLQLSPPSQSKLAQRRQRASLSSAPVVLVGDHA

[7] = target: RAC-alpha serine/threonine-protein kinase (Homo sapiens) (UniProt P31749); assay: Inhibition of PKBa (unknown origin) at 1 uM relative to control; outline: as §1
RAC-alpha serine/threonine-protein kinase (Homo sapiens), sequence (P31749 whole entry): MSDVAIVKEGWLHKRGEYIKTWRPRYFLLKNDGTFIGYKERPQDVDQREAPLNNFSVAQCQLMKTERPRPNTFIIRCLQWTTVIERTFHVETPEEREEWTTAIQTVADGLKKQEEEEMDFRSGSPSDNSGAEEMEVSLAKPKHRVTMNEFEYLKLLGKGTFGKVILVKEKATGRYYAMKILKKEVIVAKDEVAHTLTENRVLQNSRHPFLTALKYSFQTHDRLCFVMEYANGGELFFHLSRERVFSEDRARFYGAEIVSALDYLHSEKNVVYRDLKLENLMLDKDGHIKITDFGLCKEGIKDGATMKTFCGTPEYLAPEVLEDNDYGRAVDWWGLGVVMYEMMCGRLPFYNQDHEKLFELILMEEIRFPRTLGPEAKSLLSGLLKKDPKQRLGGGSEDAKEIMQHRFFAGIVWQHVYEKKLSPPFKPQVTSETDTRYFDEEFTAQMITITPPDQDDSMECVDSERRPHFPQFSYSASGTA

[8] = target: Casein kinase I (Homo sapiens) (UniProt Q9HCP0+P78368+P48730+P49674+P48729); assay: Inhibition of CK1 (unknown origin) at 1 uM relative to control; format: protein assay; outline: as §2
[9] = target: Mitogen-activated protein kinase 1 (Homo sapiens) (UniProt P28482); assay: Inhibition of ERK2 (unknown origin) at 1 uM relative to control; outline: as §2
Mitogen-activated protein kinase 1 (Homo sapiens), sequence (P28482 whole entry): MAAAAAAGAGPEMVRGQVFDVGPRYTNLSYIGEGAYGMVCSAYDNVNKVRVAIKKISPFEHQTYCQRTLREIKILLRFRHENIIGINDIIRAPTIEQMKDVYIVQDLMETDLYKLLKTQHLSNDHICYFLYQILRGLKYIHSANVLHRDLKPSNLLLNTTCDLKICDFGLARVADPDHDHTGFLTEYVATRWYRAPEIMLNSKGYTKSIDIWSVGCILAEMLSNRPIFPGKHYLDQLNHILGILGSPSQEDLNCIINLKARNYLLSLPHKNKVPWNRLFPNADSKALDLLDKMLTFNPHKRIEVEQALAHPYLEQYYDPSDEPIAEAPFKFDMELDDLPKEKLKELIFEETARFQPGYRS

[10] = target: Insulin receptor-related protein (Homo sapiens) (UniProt P14616); assay: Inhibition of IRR (unknown origin) at 1 uM relative to control; outline: as §2
Insulin receptor-related protein (Homo sapiens), sequence (P14616 27-742 limits assumed): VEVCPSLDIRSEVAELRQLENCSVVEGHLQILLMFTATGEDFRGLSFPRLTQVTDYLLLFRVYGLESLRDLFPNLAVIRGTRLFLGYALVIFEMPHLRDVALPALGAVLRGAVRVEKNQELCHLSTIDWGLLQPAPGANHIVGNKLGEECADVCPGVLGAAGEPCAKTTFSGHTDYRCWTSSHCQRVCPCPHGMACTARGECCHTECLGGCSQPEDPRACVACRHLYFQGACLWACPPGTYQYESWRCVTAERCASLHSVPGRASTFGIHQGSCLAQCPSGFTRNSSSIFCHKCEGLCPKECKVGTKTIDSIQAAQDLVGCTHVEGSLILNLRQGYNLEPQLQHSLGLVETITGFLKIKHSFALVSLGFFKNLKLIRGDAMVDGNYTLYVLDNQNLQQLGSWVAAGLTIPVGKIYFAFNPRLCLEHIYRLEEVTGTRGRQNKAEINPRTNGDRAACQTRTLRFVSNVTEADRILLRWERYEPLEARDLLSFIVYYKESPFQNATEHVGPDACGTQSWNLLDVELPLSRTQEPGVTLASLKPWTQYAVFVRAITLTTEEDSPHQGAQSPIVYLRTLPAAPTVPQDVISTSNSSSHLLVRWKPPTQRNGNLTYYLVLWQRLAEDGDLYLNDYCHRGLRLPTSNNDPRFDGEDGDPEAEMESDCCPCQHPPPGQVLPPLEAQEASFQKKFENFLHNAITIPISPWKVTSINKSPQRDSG
Insulin receptor-related protein (Homo sapiens), sequence (P14616 747-1297 limits assumed): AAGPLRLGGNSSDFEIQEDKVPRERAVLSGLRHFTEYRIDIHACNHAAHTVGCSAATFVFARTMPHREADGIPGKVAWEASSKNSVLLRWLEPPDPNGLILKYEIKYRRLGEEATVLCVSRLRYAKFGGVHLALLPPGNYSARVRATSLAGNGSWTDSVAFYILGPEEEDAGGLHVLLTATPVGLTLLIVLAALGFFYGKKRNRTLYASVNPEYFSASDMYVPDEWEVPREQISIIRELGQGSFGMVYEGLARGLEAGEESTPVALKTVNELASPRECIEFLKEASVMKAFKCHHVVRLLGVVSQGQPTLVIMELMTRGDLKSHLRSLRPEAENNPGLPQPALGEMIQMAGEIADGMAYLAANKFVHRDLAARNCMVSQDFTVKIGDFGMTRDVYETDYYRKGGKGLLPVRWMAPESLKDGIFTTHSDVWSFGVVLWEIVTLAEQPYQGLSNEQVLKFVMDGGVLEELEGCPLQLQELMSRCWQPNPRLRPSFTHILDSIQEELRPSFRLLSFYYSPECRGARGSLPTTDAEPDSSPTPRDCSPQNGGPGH

[11] = target: Glycogen synthase kinase-3 beta (Homo sapiens) (UniProt P49841); assay: Inhibition of GSK3b (unknown origin) at 1 uM relative to control; outline: as §2
Glycogen synthase kinase-3 beta (Homo sapiens), sequence (P49841 whole entry, looked up): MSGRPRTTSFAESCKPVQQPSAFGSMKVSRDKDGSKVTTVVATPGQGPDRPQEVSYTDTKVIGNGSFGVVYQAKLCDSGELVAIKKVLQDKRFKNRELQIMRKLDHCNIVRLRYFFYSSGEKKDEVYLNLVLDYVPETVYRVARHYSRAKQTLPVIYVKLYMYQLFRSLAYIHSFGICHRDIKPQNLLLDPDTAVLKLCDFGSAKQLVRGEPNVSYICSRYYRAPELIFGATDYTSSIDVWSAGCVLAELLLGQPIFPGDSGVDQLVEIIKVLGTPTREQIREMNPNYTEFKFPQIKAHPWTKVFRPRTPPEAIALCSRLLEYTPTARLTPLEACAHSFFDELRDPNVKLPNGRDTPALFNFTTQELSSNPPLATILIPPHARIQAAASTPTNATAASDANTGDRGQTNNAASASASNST

[12] = target: MAP/microtubule affinity-regulating kinase 3 (Homo sapiens) (UniProt P27448); assay: Inhibition of MARK3 (unknown origin) at 1 uM relative to control; outline: as §1
MAP/microtubule affinity-regulating kinase 3 (Homo sapiens), sequence (P27448 whole entry, looked up): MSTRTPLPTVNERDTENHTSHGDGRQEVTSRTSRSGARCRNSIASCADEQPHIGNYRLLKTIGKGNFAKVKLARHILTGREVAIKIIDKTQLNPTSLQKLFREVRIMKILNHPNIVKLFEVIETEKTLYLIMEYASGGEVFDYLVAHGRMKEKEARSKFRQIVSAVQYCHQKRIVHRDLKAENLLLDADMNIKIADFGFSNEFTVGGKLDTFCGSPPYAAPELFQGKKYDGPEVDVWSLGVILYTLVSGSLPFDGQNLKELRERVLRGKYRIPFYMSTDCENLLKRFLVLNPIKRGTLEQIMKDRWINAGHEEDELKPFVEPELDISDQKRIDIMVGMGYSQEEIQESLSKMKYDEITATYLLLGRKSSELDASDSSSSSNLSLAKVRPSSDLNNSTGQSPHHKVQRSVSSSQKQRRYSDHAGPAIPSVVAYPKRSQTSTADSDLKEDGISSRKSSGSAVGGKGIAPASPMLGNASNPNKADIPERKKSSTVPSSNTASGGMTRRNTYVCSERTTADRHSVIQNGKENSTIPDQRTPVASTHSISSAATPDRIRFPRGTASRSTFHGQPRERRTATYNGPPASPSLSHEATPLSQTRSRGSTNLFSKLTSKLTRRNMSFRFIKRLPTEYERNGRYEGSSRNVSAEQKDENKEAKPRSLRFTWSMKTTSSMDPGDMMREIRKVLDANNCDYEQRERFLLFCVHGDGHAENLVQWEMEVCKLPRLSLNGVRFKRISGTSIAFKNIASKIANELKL

| SMILES | inhibition [1] [%] | inhibition [2] [%] | inhibition [3] [%] | inhibition [4] [%] | inhibition [5] [%] | inhibition [6] [%] | inhibition [7] [%] | inhibition [8] [%] | inhibition [9] [%] | inhibition [10] [%] | inhibition [11] [%] | inhibition [12] [%] |
| --- | --- | --- | --- | --- | --- | --- | --- | --- | --- | --- | --- | --- |
| CC(C)n1cc(-c2n[nH]c3ccnc(OC4CCOCC4)c23)cn1 | 12 | 14 | 39 | 20 | 3 | 5 | 0 | 0 | 49 | 45 | 90 | 18 |
| c1cc(-c2n[nH]c3ccnc(OC4CCOCC4)c23)cc(N2CCOCC2)n1 | 0 | 1 | 51 | 3 | 0 | 13 | 0 | 0 | 51 | 3 | 36 | 0 |
